Assay results as given in ChEMBL document CHEMBL4052661, “Structure Based Design of N-(3-((1H-Pyrazolo[3,4-b]pyridin-5-yl)ethynyl)benzenesulfonamides as Selective Leucine-Zipper and Sterile-α Motif Kinase (ZAK) Inhibitors” (J Med Chem, 2017).

Legend:
[1] = target: Mitogen-activated protein kinase kinase kinase 20 (Homo sapiens, UniProt Q9NYL2); assay: Inhibition of N-terminal GST-tagged recombinant human full-length ZAK expressed in baculovirus infected Sf9 insect cells using MBP as substrate after 30 mins by ADP-Glo assay
Mitogen-activated protein kinase kinase kinase 20, sequence (Q9NYL2 whole entry): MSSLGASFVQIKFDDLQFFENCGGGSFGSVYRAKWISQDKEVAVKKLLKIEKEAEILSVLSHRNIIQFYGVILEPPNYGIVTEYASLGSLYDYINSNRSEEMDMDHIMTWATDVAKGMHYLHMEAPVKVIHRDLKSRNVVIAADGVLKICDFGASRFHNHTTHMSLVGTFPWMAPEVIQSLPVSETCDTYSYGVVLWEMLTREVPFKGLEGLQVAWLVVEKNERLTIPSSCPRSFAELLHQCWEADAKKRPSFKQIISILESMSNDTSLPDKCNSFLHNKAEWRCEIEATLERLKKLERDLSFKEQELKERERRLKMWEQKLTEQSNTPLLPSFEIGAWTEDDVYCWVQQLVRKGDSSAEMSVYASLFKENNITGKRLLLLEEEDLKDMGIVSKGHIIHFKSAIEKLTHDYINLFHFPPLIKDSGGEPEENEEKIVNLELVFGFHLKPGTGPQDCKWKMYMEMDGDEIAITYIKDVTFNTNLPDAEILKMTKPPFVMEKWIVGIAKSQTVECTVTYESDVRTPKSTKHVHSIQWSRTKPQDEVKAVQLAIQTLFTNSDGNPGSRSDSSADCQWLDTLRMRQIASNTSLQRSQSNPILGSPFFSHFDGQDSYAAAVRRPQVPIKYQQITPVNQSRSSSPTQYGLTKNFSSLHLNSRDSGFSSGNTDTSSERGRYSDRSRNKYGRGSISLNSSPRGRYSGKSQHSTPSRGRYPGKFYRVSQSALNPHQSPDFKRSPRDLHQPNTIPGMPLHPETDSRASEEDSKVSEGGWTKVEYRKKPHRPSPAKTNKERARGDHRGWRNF
Summary of the method: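 ZAK activity by ADP-Glo luminescence with MBP as substrate, ATP and serially diluted compound. Reaction started by adding ATP and run 30 min at room temperature. ADP-Glo reagent was added to stop it (40 min), then detection reagent for 30 min before reading luminescence. Curves fitted; each experiment repeated at least 3 times.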

[2] = target: Serine/threonine-protein kinase B-raf (Homo sapiens, UniProt P15056, V600E); assay: Inhibition of recombinant human B-RAF V600E mutant using Ser/Thr3 as substrate after 1 hr by FRET-based Z'-Lyte assay
Serine/threonine-protein kinase B-raf (Homo sapiens, UniProt P15056, V600E), sequence (P15056 2-766 V600E limits assumed): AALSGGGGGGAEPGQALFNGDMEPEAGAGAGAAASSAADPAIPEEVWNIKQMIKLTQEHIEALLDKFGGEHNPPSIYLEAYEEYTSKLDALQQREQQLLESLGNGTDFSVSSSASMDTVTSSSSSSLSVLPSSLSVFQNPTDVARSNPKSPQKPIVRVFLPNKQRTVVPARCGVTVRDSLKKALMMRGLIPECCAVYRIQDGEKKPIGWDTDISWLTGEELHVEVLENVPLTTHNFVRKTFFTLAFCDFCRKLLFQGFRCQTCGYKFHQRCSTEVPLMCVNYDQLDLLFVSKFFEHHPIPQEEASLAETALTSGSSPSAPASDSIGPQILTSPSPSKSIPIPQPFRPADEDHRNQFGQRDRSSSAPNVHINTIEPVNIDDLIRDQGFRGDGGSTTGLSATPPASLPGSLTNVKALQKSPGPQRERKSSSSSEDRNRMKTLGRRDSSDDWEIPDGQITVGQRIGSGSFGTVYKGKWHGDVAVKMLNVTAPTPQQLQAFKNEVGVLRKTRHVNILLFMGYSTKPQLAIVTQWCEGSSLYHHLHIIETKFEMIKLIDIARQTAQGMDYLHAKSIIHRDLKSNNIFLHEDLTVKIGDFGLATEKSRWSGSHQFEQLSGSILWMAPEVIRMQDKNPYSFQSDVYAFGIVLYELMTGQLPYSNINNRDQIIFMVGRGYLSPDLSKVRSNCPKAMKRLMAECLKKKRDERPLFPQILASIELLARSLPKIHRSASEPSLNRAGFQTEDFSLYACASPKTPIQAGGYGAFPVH

[3] = target: Serine/threonine-protein kinase B-raf (Homo sapiens, UniProt P15056); assay: Inhibition of wild type GST-tagged recombinant human full-length B-RAF expressed in baculovirus expression system using Ser/Thr3 as substrate after 1 hr by FRET-based Z'-Lyte assay
Serine/threonine-protein kinase B-raf (Homo sapiens, UniProt P15056), sequence (P15056 whole entry): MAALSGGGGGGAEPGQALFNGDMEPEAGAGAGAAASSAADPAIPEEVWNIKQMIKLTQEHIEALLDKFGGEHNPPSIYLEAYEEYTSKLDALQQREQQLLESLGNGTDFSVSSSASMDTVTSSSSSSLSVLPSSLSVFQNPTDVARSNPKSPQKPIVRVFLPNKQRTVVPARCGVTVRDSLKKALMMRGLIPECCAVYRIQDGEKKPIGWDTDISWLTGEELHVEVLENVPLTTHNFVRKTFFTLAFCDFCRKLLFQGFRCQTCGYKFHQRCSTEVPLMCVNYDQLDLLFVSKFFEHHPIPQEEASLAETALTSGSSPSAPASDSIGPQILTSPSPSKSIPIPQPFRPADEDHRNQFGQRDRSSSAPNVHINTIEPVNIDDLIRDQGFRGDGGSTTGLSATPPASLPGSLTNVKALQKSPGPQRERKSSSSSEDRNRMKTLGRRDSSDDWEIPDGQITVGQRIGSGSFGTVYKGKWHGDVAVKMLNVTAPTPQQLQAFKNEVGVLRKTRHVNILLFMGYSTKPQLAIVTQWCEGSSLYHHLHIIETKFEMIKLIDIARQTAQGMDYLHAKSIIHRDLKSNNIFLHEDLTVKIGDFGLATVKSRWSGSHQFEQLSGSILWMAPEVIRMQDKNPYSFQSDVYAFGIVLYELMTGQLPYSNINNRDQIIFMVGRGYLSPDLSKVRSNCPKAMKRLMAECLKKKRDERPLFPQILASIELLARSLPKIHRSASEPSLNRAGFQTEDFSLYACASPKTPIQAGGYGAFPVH
Summary of the method: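 Z'-Lyte FRET assay with Ser/Thr3 peptide in kinase buffer; the final reaction held 0.002 ng B-Raf for wild type. Incubated 1 h at room temperature, then 1 h development to cleave nonphosphorylated peptide, then stop reagent. Means of 3 independent experiments.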

| IC50 [1] | IC50 [2] | IC50 [3] | Structure (SMILES) |
| --- | --- | --- | --- |
| 5.1 nM | > 1000 nM | > 1000 nM | COc1n[nH]c2ncc(C#Cc3c(F)ccc(NS(=O)(=O)c4ccccc4Cl)c3F)cc12 |
| 5.1 nM | > 10000 nM | > 5000 nM | O=S(=O)(Nc1ccc(F)c(C#Cc2cnc3[nH]ncc3c2)c1F)c1cccc(Cl)c1 |
| 144 nM | > 10000 nM | > 10000 nM | O=S(=O)(Nc1ccc(F)c(C#Cc2cnc3[nH]nc(OC4CCCC4)c3c2)c1F)c1cccc(Cl)c1 |
| 994 nM | > 10000 nM | > 10000 nM | O=S(=O)(Nc1ccc(F)c(C#Cc2ccc3[nH]ncc3c2)c1F)c1cccc(Cl)c1 |
